B1: tRNA (parent)
chain: GUUCCGUUGGCGUAAUGGUAACGCGUCUCCCUCCUAAGGAGAAGACUGCGGGUUCGAGUCCCGUACGGAACG

Variants at the floor of the assay were thinned out.

The variants in the data set derive from B1. Description: yeast fitness relative to wild type (ratio to wild type); higher = fitter; tRNA-Arg(CCU), competitive growth, 37 C, YPD. The essentials: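 A pool of Saccharomyces cerevisiae strains, each with a tRNA-Arg(CCU) gene variant at the native genomic locus, was competed in YPD at 37°C for 24 hours across six parallel replicates. The variants had been chemically synthesised at a 3% per-site mutation rate over 69 sites, and gene amplicons before and after competition were read by 100-nucleotide paired-end sequencing. Darwinian fitness relative to wild type rested on changes in genotype frequencies. Genotypes required ≥ 100 starting reads, and estimates < 0.5 were set to 0.5.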
Take C46A C49G C55U: the yeast fitness is 0.563.
The value for A45C U47A C66U was 0.595.
On to A45G G58A C60U, for which the yeast fitness worked out at 0.584.
With A45U G50U G68C A69U, the yeast fitness was at most 0.5.
Consider A45C G58A C62U A69C, for which the yeast fitness came to 0.59.
With A45U G56C, the yeast fitness is 0.714.
To A45G C61A A65U belongs at most 0.5; to A45U A57U U59G U64G, at most 0.5.
A45U A65G G68A: the yeast fitness was determined as 0.73.
For A45C C66G, the yeast fitness came to 0.586.
For G44C C60G, the yeast fitness is 0.59.
For the variant A45C U64C A65C, the yeast fitness is 0.965.
Consider A45G C49A C62A, for which the yeast fitness is at most 0.5.
Take A45U G68U: the yeast fitness amounted to 0.836.
Regarding A45U G68C, the yeast fitness was 0.66.
A45U G68A: the yeast fitness came to 0.926.
Take A45U C62U G63C: the yeast fitness is at most 0.5.
For A45C C46G G51C, the yeast fitness stood at 0.546.
In the case of A45C G52A U53C G58A C62G, the yeast fitness was at most 0.5.
The value for A45U C66G was 0.617; that for A45C G51A C55A was 0.516.
Take A45C A69U: the yeast fitness worked out at 0.959.
Take G44C C55U: the yeast fitness is 0.731.
With A45G C55U C61G A69C, the yeast fitness was at most 0.5.
G44C G52A: the yeast fitness came out at 0.833.
As to A45U C49U U64A, the yeast fitness came out at 0.571.
Regarding G44C G68A, the yeast fitness was determined as 0.937.
Turning to A45U G50A C55G A70U, the yeast fitness was at most 0.5.
For the variant A45U C62G, the yeast fitness was determined as 0.837.
As to A45U C62U, the yeast fitness was found to be 1.07.
To A45U G67A belongs 0.767; to G44C G63C G68A, at most 0.5; to G44C A45U U53C, 0.605.
In the case of G44U G52A C55G A69U, the yeast fitness is at most 0.5.
Consider A45C G50A A65U, for which the yeast fitness is 0.643.
On to A45U U53C G67A A69C, for which the yeast fitness was found to be 0.635.
In the case of A45C U47C C49U, the yeast fitness was 0.806.
To G44C C66U A70C belongs 0.88; to A45G G56A, 1.1.
To A45U G52A U64C A69U belongs at most 0.5.
In the case of A45U C55U C62A, the yeast fitness was at most 0.5.
In the case of A45C C49U G63A, the yeast fitness turned out to be 0.74.
Regarding A45U U59C, the yeast fitness worked out at 0.897.
Turning to A45U U59G, the yeast fitness is 0.66.
The value for A45C G48A was 0.828; that for A45C G48A G67A was 0.829.
On to A45G C46G, for which the yeast fitness was determined as 0.87.
For A45G C55A G56A G67A, the yeast fitness was at most 0.5.
The value for G44C U54C U64A G68A was at most 0.5; that for A45C U59C A70C was 0.741.
In the case of G44C C60A C66U, the yeast fitness is at most 0.5.
With A45U G52C, the yeast fitness amounted to 0.642.
The value for G44C A65G A70C was 0.682; that for A45G C46G U54G A70C was at most 0.5.
Regarding A45C U64G, the yeast fitness came out at 0.654.
As for A45C C46A C62A, the yeast fitness was determined as 0.603.
Regarding A45C G52A A69C, the yeast fitness was determined as 0.568.
A45U C46U: the yeast fitness was 1.09.
As for A45G G58A U64A, the yeast fitness came to 0.71.
In the case of G44C C66U, the yeast fitness stood at 0.692.
In the case of A45U C60U G68A, the yeast fitness came out at 0.575.
As for A45G A70U, the yeast fitness came out at 0.913.
For A45G A70G, the yeast fitness amounted to 1.19.
Turning to A45G A65G, the yeast fitness came to 1.04.
As to G44C U54C C66U, the yeast fitness worked out at 0.601.
Consider A45G C49U A69U, for which the yeast fitness amounted to 1.04.
The value for A45U C62G A65G was 0.913; that for A45C G52C was 0.762; that for G44C C60G A65G was 0.617.
In the case of C46A A57G G68A, the yeast fitness is 0.605.
For A45C U53A C60G, the yeast fitness amounted to 0.536.
On to A45C C55G, for which the yeast fitness is 0.528.
To A45U G50A belongs 1.01; to G44A U64G, 0.694; to A45U G48C, 0.857.
Turning to A45U U53G G67A, the yeast fitness is at most 0.5.
A45G U47C: the yeast fitness turned out to be 1.01.
The value for G44C U54A C61A was 0.561; that for A45U C61G C66U was 0.53; that for A45U G48C A57C G67U was at most 0.5.
Consider G44C G58C C66U, for which the yeast fitness came out at 0.653.
To A45C A57U A65C belongs 0.617; to A45U C62U C66U, 0.704.
Consider A45G G48A G56C C60G, for which the yeast fitness was at most 0.5.
A45C G50A A57G: the yeast fitness was 0.665.
The value for G44C G50C U54G C61G U64C was at most 0.5.
Take A45G C61G A65C A70U: the yeast fitness is at most 0.5.
As to G44C C61A, the yeast fitness was 0.583.
On to A45C G67A, for which the yeast fitness came to 0.814.
Take A45G C60U: the yeast fitness is 0.743.
With A45G C60G, the yeast fitness turned out to be 0.821.
As to A45G C49U C55G C61G, the yeast fitness came out at 0.732.
The value for A45U C49A was 0.57.
Take A45U G56A A69C: the yeast fitness was determined as 0.766.
For G44C A69G, the yeast fitness was determined as 1.04.
As for A45C C60A, the yeast fitness came to 0.62.
In the case of A45U C46A G63A, the yeast fitness is 1.06.
For the variant A45G A65G A70C, the yeast fitness came out at 0.666.
The value for A45C G48C A69U was 0.675; that for C46A C49A A70C was at most 0.5; that for G44C A57U was 0.554.
On to G44C G50C U54G C61G, for which the yeast fitness was found to be 0.568.
The value for A45C C61A was 0.797.
As for A45C C61U, the yeast fitness amounted to 0.992.
Take A45U U53C: the yeast fitness amounted to 0.793.
Regarding A45G G48C G56A, the yeast fitness was 0.968.
C46A A65U: the yeast fitness turned out to be 0.843.
As for C46A A65C, the yeast fitness was 0.973.
On to A45U G68A A70C, for which the yeast fitness was determined as 0.641.
As to A45G A57C, the yeast fitness was 0.668.
On to A45C A57U C60U A65C, for which the yeast fitness was at most 0.5.
With A45C A57C, the yeast fitness is 0.573.
Regarding A45C A57U, the yeast fitness is 0.682.
For G44C G56A A57G, the yeast fitness worked out at 0.543.
Take G44C G50C A70C: the yeast fitness was found to be 0.573.
To A45U U47A C60G belongs at most 0.5.
As for G44C G52A A69G, the yeast fitness is at most 0.5.
Turning to C46A C49G, the yeast fitness was found to be 0.746.
To A45G A69C belongs 0.912; to A45G A69U, 1.01; to A45G C62A A69C, 0.595.
Consider A45U A57G, for which the yeast fitness was 0.917.
Take A45G G68C: the yeast fitness worked out at 0.695.
Turning to A45C C46G C49A A69U, the yeast fitness is at most 0.5.
In the case of A45C U54G, the yeast fitness worked out at 0.605.
On to A45U G50A G63A G68C A69U, for which the yeast fitness was at most 0.5.
For the variant A45U C46G G63A, the yeast fitness was at most 0.5.
The value for A45C A70C was 1.05; that for G44C G67C was 0.823.
G44C G56A C66U: the yeast fitness worked out at 0.634.
Consider A45C C49U G56A, for which the yeast fitness stood at 0.856.
As for A45C C49G G58C, the yeast fitness was at most 0.5.
To G44C G50A A69U belongs 0.63.
Consider G44C A45G G67A, for which the yeast fitness was determined as 0.695.
For A45C G51C U64C, the yeast fitness is at most 0.5.
In the case of G44U, the yeast fitness was found to be 1.01.
The value for G44C was 0.985; that for G44C G56C was 0.58; that for A45G C49G A65U was 0.56.
Turning to A45U C61U, the yeast fitness was determined as 0.974.
On to A45C C46G G68A, for which the yeast fitness was 0.678.
Regarding A45G G51A G67A, the yeast fitness was determined as 0.601.
To A45G C49A belongs 0.609.
To A45C G48C G50A U53C C66A belongs at most 0.5; to A45U U54C U64A A69U, at most 0.5; to A45C C60A C66U, at most 0.5.
In the case of A45C U59G, the yeast fitness worked out at 0.713.
For A45U C46U U53C, the yeast fitness is 0.574.
For A45C A57C G58C, the yeast fitness was 0.602.
Consider A45C U53A, for which the yeast fitness stood at 0.727.
As for A45C U53C, the yeast fitness worked out at 0.823.
As to A45G G67C, the yeast fitness turned out to be 0.872.
As for A45G G67A, the yeast fitness was determined as 0.961.
Consider A45G U54C, for which the yeast fitness was found to be 0.774.
The value for A45C C60U A70G was 0.683; that for C46A A57C C60A was at most 0.5.
A45U G51C G68A: the yeast fitness is at most 0.5.
As to A45U A65G A70C, the yeast fitness is 0.754.
For the variant G44U A70C, the yeast fitness was 0.813.
C46A C49A C61A: the yeast fitness was at most 0.5.
On to A45C G58A, for which the yeast fitness is 0.977.
As to A45C G58C, the yeast fitness stood at 1.06.
In the case of A45C G63A, the yeast fitness worked out at 0.85.
Turning to G44C C62U, the yeast fitness amounted to 0.902.
As to G44C G63C, the yeast fitness worked out at 0.623.
The value for G44C C61A C66U was 0.824.
The value for A45G G50C U54A G67A was 0.803.

These data come from the RNAGym collection of RNA variant scans (doi:10.1126/science.aae0568).
